Source: PubChem (several laboratories)
Only some compounds are listed: those with a hit (about 1.6% of all), similar ones and a draw of the others.
NR2E3 ag-1 – agonists of human NR2E3 nuclear receptor. AID 602229. inhibition of corepressor binding, % at 3.98 µM. CHO-S Gal4-NCOR/VP16-NR2E3 two-hybrid, luciferase. 360,000 tested, 0.35% active;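 active = inhibition above the mean of all tested compounds plus 3 SD, cut at about 70% in these data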;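 also: 0% = DMSO with NR2E3 transfected cells and 100% = cells lacking NR2E3 construct; higher means lower luciferase signal from less NR2E3 corepressor binding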
PG9 binder – small molecules binding HIV-1 gp120 antibody PG9; TR-FRET gp120-PG9 antibody binding; inhibition, % at 6.7 µM; 360,000 tested, 0.43% active; in the data active = inhibition above about 8.5%
PKA-R1A act – PKA-R1A complex activation; P00514+P68181; PKA-R1A dissociation, Cy5-IP20 fluorescence polarization; scaled: DMSO 0%, 113 µM cGMP 100%; activation, % at 11.4 µM; 340,000 tested, 0.083% active;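 active = percent activation above the mean of all tested compounds plus 3 SD, cut at about 19% in these data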;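 also: higher means more PKAc released from R1A so a rise in polarization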
PKA-R2B activ – PKA-R2B complex activation; 340,000 tested, 0.079% active; P22694+P31323; AID 504700; PKA-R2B holoenzyme dissociation, Cy5-IP20 fluorescence polarization; R2B truncated from residue 108, S112A mutant; 0% DMSO only, 100% 113 µM cGMP; activation, % at 11.4 µM;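 active = activation above a cutoff set at the mean over all compounds plus 3 SD, cut at about 18% in these data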;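 also: higher means more holoenzyme dissociation and a rise in polarization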
NR2E3 ag-2 – activates human photoreceptor nuclear receptor NR2E3; 320,000 tested, 0.12% active; inhibition of corepressor binding, % at 4.78 µM; GST-NR2E3/biotin-RetCOR TR-FRET, 1536-well; Q9Y5X4;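 active = percent inhibition above the cutoff of mean plus 3 SD of all tested compounds, set per screening campaign, cut at about 20% in these data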;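 also: 0% = DMSO wells and 100% = biotin wells as full block of FRET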
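Material: NR2E3–RetCOR corepressor complex / Incubation: Compound–protein incubation for 5 h at 4 °C / Dosing: compound at 4.8 µM, single dose / Detection: time-resolved FRET / Benchmarks: high control biotin, low control 0.6% DMSO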
Rev-erbA mod – modulators of human Rev-erb alpha DNA binding; 370,000 tested, 0.79% active; activity, % at 10 µM; P20393; Rev-erbα–FITC-DNA binding, fluorescence polarization, 90 min;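 active = activity above about 14%, limit read from the data; passing the limit was not always enough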;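 also: 0% = DMSO wells with 35 nM protein and 100% = DMSO wells with 750 nM protein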
Target sequence (P20393 whole entry, looked up): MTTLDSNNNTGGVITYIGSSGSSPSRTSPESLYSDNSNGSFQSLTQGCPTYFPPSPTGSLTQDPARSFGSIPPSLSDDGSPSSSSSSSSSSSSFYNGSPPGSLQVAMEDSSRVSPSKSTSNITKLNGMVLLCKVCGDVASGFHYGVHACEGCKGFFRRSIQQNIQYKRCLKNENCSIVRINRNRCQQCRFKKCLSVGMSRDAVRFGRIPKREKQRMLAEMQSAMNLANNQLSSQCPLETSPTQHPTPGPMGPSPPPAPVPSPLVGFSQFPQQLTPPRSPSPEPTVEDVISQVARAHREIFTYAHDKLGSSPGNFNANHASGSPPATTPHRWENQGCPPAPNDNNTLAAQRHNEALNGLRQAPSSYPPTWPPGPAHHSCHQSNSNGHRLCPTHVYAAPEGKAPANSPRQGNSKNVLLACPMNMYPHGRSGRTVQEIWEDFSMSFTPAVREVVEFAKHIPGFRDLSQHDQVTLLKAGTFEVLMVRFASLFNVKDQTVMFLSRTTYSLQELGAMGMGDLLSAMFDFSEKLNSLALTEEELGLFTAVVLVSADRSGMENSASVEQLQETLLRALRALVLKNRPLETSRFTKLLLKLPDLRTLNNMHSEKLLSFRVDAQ
NR2E3 ag conf – confirmation of human NR2E3 agonists; shares compounds with NR2E3 ag-1; CHO-S mammalian two-hybrid NR2E3-NCOR, luciferase luminescence; inhibition, % at 3.98 µM; 2,300 tested, 51% active;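 active = average inhibition above a cutoff equal to the mean inhibition of all tested compounds plus one SD, cut at about 70% in these data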;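 also: 0% = DMSO in NR2E3 cells and 100% = DMSO in cells lacking NR2E3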
VP16 counter – reduces GAL4-VP16 reporter signal in NR2E3 counterscreen; 2,300 tested, 29% active; inhibition, % at 3.98 µM; shares compounds with NR2E3 ag-1; CHO-S GAL4-VP16 luciferase reporter, luminescence;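 active = mean inhibition above a cutoff equal to the average over all tested compounds plus one standard deviation, cut at about 70% in these data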;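 also: luciferase from a UAS reporter driven by GAL4-VP16 transactivation; 0% = DMSO with VP16-transfected cells and 100% = DMSO with cells lacking VP16; higher means less reporter light so more repression of VP16 activity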
* marks the source's active call; other numbers are inactive results.

What do the screens show for `Cc1cc(C(=O)CC#N)c(C)n1-c1ccc(OC(F)F)cc1`?
NR2E3 ag-1: 9.5; PG9 binder: -0.5; PKA-R1A act: -1.4; PKA-R2B activ: 1.5; NR2E3 ag-2: 0.3; Rev-erbA mod: -3.9

What do the screens show for `c1csc(CNc2ncnc3sccc23)c1`?
NR2E3 ag-1: 72.1*; PG9 binder: -1.3; PKA-R1A act: -1.8; PKA-R2B activ: -1.4; NR2E3 ag-2: -1.3; Rev-erbA mod: 3.5; NR2E3 ag conf: 84.4*; VP16 counter: 66.0

What do the screens show for `CC(COc1cccc(C#N)c1)CN1CCC(C(O)(c2ccccc2)c2ccccc2)CC1` (configuration not stated)?
Rev-erbA mod: 0.2

What do the screens show for `O=S(=O)(CC1NCc2cc(F)ccc21)NCc1ccccc1` (configuration not stated)?
Rev-erbA mod: 4.1

Results for Cc1ccn2c(Nc3ccccc3)c(-c3ccccn3)nc2c1 ?
NR2E3 ag-1: 67.6; PG9 binder: -0.8; PKA-R1A act: 2.7; PKA-R2B activ: -10.9; NR2E3 ag-2: -2.1; Rev-erbA mod: 3.2; NR2E3 ag conf: 90.8*; VP16 counter: 64.5

How did O=C(NCCCSc1ccccc1)c1cc(Br)ccc1O do in these assays?
NR2E3 ag-1: 87.4*; PG9 binder: -1.0; PKA-R1A act: -13.1; PKA-R2B activ: 5.8; Rev-erbA mod: -4.5; NR2E3 ag conf: 99.3*; VP16 counter: 90.2*

What do the screens show for `CC(C)C(Sc1nc(-c2ccccc2)cc(-c2ccccc2)c1C#N)C(=O)O` (configuration not stated)?
NR2E3 ag-1: 58.3; PG9 binder: -1.3; PKA-R1A act: -8.1; PKA-R2B activ: 2.7; NR2E3 ag-2: 4.5; Rev-erbA mod: 12.2; NR2E3 ag conf: 63.2; VP16 counter: 32.9

What do the screens show for `COC(=O)[C@]12C[C@H](CC(=O)NCCC(C)C)C(=O)N(Cc3cccc4ccccc34)C1=C[C@H](C(C)C)O[C@@H]2C1CC1`?
Rev-erbA mod: -0.9

Results for O=c1c2sc3nc(N4CCOCC4)c4c(c3c2ncn1-c1ccccc1)CCCC4 ?
NR2E3 ag-1: -31.0; PG9 binder: 1.1; PKA-R1A act: -9.9; PKA-R2B activ: -0.7; NR2E3 ag-2: 3.0; Rev-erbA mod: 3.2

Results for N.N.O=C(O)C1(C(=O)O)CCC1.[Pt+2] ?
Rev-erbA mod: 7.1

Results for COc1ccc(-n2c(C)cc(C(=O)COC(=O)c3ccc(O)cc3O)c2C)cc1 ?
NR2E3 ag-1: 59.4; PG9 binder: -2.5; PKA-R1A act: 4.7; PKA-R2B activ: -4.1; NR2E3 ag-2: 0.3; Rev-erbA mod: 0.2; NR2E3 ag conf: 88.8*; VP16 counter: 49.1

Results for C(#CC1=CCCCC1)CNCc1ccccc1 ?
Rev-erbA mod: 9.2

What do the screens show for `CCCCOc1ccc(S(=O)(=O)NNC(=O)C2Cc3c(ccc4ccccc34)O2)cc1` (configuration not stated)?
NR2E3 ag-1: -5.1; PG9 binder: -2.3; PKA-R1A act: -2.3; PKA-R2B activ: -14.5; NR2E3 ag-2: 1.2; Rev-erbA mod: 4.3

What do the screens show for `COCc1ccc(C(=O)NC2CCCc3c2cnn3-c2cc(C)cc(C)c2)s1` (configuration not stated)?
NR2E3 ag-1: 60.1; PG9 binder: -1.2; PKA-R1A act: -2.8; PKA-R2B activ: 11.5; Rev-erbA mod: 0.4; NR2E3 ag conf: 48.9; VP16 counter: 55.3

How did CCOC(=O)[C@]12CCCCC/C=C\1N(Cc1ccc(OC)cc1)C(=O)[C@H]2CC(=O)NCc1cccs1 do in these assays?
Rev-erbA mod: -4.0

What do the screens show for `COc1ccc(C(=O)c2sc(Nc3ccccc3)nc2N)cc1OC`?
NR2E3 ag-1: 102.1*; PG9 binder: -2.9; PKA-R1A act: 5.5; PKA-R2B activ: -10.6; NR2E3 ag-2: -2.1; Rev-erbA mod: 5.8; NR2E3 ag conf: 80.4*; VP16 counter: 61.5

What do the screens show for `COC(=O)c1ccc2c(C(C)c3ccccc3O)c[nH]c2c1` (configuration not stated)?
Rev-erbA mod: -2.4

Results for O=C(Nc1cccnc1)c1ccc(COc2cc(Cl)ccc2Cl)o1 ?
NR2E3 ag-1: -106.0; PG9 binder: -0.3; PKA-R1A act: 3.3; PKA-R2B activ: 2.3; NR2E3 ag-2: 2.1; Rev-erbA mod: 3.4

How did C[C@H](O)[C@@H]1CN2CCc3c([nH]c4c(-c5ccccc5)cccc34)[C@@H]2C[C@@H]1N(C)C(=S)Nc1ccc(C#N)cc1 do in these assays?
Rev-erbA mod: 5.7

Results for Nc1nc2cc(Cl)ccc2cc1C(=O)NCCCc1ccccc1 ?
NR2E3 ag-1: 82.3*; NR2E3 ag conf: 86.6*; VP16 counter: 78.0*

What do the screens show for `O=C(N/N=C/c1ccc(O)cc1)c1ccc(COc2cc(Cl)ccc2Cl)o1`?
NR2E3 ag-1: 53.7; PG9 binder: -1.8; PKA-R1A act: -0.3; PKA-R2B activ: 4.3; NR2E3 ag-2: 1.7; Rev-erbA mod: -0.5; NR2E3 ag conf: 41.7; VP16 counter: -16.7

What do the screens show for `O=c1c2c([nH]n1-c1ccccc1)C[C@@H](C1CCCCC1)O[C@H]2c1ccc(F)cc1`?
NR2E3 ag-1: 57.0; NR2E3 ag conf: 10.0; VP16 counter: -17.5

Results for Cc1nc2ccc(NS(=O)(=O)c3ccc(F)c(F)c3)cc2s1 ?
NR2E3 ag-1: 64.7; PG9 binder: -0.5; PKA-R1A act: -6.1; PKA-R2B activ: -5.9; NR2E3 ag-2: 2.9; Rev-erbA mod: -2.1; NR2E3 ag conf: 59.1; VP16 counter: 45.7

What do the screens show for `COc1cc(-c2coc3c(C(=O)NCc4ccc(OC)c(OC)c4)cccc23)ccc1O`?
NR2E3 ag-1: 52.8; PG9 binder: -1.6; Rev-erbA mod: 2.5; NR2E3 ag conf: 60.9; VP16 counter: 30.0

How did S=C(Nc1ccccc1)Nc1ccc(OCc2ccc(Cl)cc2Cl)cc1 do in these assays?
NR2E3 ag-1: 75.1*; PG9 binder: 2.6; PKA-R1A act: -4.4; PKA-R2B activ: -6.7; NR2E3 ag-2: 3.0; Rev-erbA mod: -2.1; NR2E3 ag conf: 65.5; VP16 counter: 61.4
